According to ChEMBL document CHEMBL2424527, “Doxorubicin-antioxidant co-drugs” (Bioorg Med Chem Lett, 2013):
Activity calls are given as the source filed them. No cut-off for these calls is given here.

Key:
[1] = tested on: H9c2; assay: Cellular uptake in rat H9c2 cells at 5 umol/L after 24 hrs by spectrofluorimetry; assay type: ADME, cell-based; details: h9c2, 24 h, 5 µM
In short: (§1)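 Cells exposed 24 h to 5 μmol/L drug. Doxorubicin in whole-cell lysates read fluorimetrically at ex 475/em 553 nm, cell-free blank subtracted. Converted to nmol/mg cell protein via calibration curve. Duplicate measurements; means ± SD, n = 3.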

[2] = tested on: MDA-MB-231; assay: Cytotoxicity against human MDA-MB-231 cells assessed as LDH release at 5 umol/L after 24 hrs; assay type: functional, cell-based
In short: (§2)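 Cells exposed 24 h to 5 μmol/L compound. Medium centrifuged 12,000 × g, 15 min; cells sonicated in 82.3 mmol/L triethanolamine phosphate-HCl pH 7.6. LDH read at 340 nm over 6 min in medium and lysate, in duplicate. Extracellular activity given as % of total; means ± SD, n = 4.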

[3] = tested on: MDA-MB-231; assay: Cellular uptake in human MDA-MB-231 cells at 5 umol/L after 24 hrs by spectrofluorimetry; assay type: ADME, cell-based; details: mda-mb-231, 24 h, 5 µM; in short: as §1
[4] = tested on: MCF7; assay: Cellular uptake in human MCF7 cells at 5 umol/L after 24 hrs by spectrofluorimetry; assay type: ADME, cell-based; details: mcf7, 24 h, 5 µM; in short: as §1
[5] = tested on: H9c2; assay: Cytotoxicity against rat H9c2 cells assessed as LDH release at 5 umol/L after 24 hrs; assay type: cell-based; details: h9c2, 24 h, 5 µM; in short: as §2
[6] = tested on: MCF7; assay: Cytotoxicity against human MCF7 cells assessed as LDH release at 5 umol/L after 24 hrs; assay type: functional, cell-based; in short: as §2
[7] = tested on: H9c2; assay: Drug efflux in rat H9c2 cells at 1 to 100 umol/L incubated for 20 mins prior to compound wash out measured after 10 mins by spectrofluorimetry; assay type: ADME, cell-based; details: h9c2, 20 min
In short: (§3)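 Doxorubicin in whole-cell lysates measured fluorimetrically at ex 475/em 553 nm, blank subtracted, converted to nmol/mg cell protein by calibration curve. Kinetic values fitted to Michaelis-Menten equation to obtain Vmax and Km.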

[8] = tested on: MCF7; assay: Drug efflux in human MCF7 cells at 1 to 100 umol/L incubated for 20 mins prior to compound wash out measured after 10 mins by spectrofluorimetry; assay type: ADME, cell-based; details: mcf7, 20 min; in short: as §3
[9] = Cellular uptake in human MCF7 cell nucleus at 5 umol/L after 24 hrs by fluorimetric analysis; assay type: ADME, cell-based; details: mcf7, 24 h, 5 µM
In short: (§4)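 Cells incubated 24 h with 5 μmol/L drug. Doxorubicin measured fluorimetrically in nuclear or mitochondrial extracts, in duplicate. Means ± SD, n = 3.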

[10] = tested on: MDA-MB-231; assay: Antioxidant activity in human MDA-MB-231 cells assessed as intracellular ROS level at 5 umol/L after 24 hrs by DCFDA-AM staining-based spectrofluorimetry; assay type: functional, cell-based
In short: (§5)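 Cells rinsed in PBS, loaded with 10 μmol/L DCFDA-AM for 10 min at 37°C, washed, resuspended in PBS. DCFH fluorescence read at ex 490/em 530 nm, cell-free blank subtracted, converted to nmol/mg cell protein by titration curve. Means ± SD; ANOVA with Tukey's test.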

[11] = tested on: MCF7; assay: Antioxidant activity in human MCF7 cells assessed as intracellular malonyldialdehyde level at 5 umol/L after 24 hrs by spectrofluorimetry; assay type: functional, cell-based
[12] = organism: Homo sapiens; assay: Inhibition of human topoisomerase 2 using supercoiled pHOT1 as substrate at 1 to 50 umol/L by agarose gel electrophoresis
In short: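 Purified human topoisomerase II incubated with supercoiled pHOT1 plasmid and drug at 1, 5, 25, 50 μmol/L, using a commercial topoisomerase II drug screening kit. Etoposide at 5, 50, 100 μmol/L served as positive control.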

[13] = Cellular uptake in rat H9c2 cell mitochondria at 5 umol/L after 24 hrs by fluorimetric analysis; assay type: ADME; details: h9c2, 24 h, 5 µM; in short: as §4
[14] = Cellular uptake in human MDA-MB-231 cell mitochondria at 5 umol/L after 24 hrs by fluorimetric analysis; assay type: ADME; details: mda-mb-231, 24 h, 5 µM; in short: as §4
[15] = tested on: MCF7; assay: Antioxidant activity in human MCF7 cells assessed as intracellular ROS level at 5 umol/L after 24 hrs by DCFDA-AM staining-based spectrofluorimetry; assay type: functional, cell-based; in short: as §5
[16] = tested on: H9c2; assay: Antioxidant activity in rat H9c2 cells assessed as intramitochondrial ROS level at 5 umol/L after 24 hrs by DCFDA-AM staining-based spectrofluorimetry; assay type: functional, cell-based
In short: (§6)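 Mitochondria freshly isolated from cells grown 24 h with 5 μmol/L compound. DCFDA-AM loading and fluorescence read (ex 490/em 530 nm) as for whole cells, blank subtracted. Values expressed as nmol/mg mitochondrial protein. Measured in duplicate; means ± SD.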

[17] = tested on: MCF7; assay: Antioxidant activity in human MCF7 cells assessed as intramitochondrial ROS level at 5 umol/L after 24 hrs by DCFDA-AM staining-based spectrofluorimetry; assay type: functional, cell-based; in short: as §6
[18] = tested on: MDA-MB-231; assay: Antioxidant activity in human MDA-MB-231 cells assessed as intramitochondrial ROS level at 5 umol/L after 24 hrs by DCFDA-AM staining-based spectrofluorimetry; assay type: functional, cell-based; in short: as §6
[19] = tested on: MDA-MB-231; assay: Drug efflux in human MDA-MB-231 cells at 1 to 100 umol/L incubated for 20 mins prior to compound wash out measured after 10 mins by spectrofluorimetry; assay type: ADME, cell-based; details: mda-mb-231, 20 min; in short: as §3
[20] = tested on: H9c2; assay: Antioxidant activity in rat H9c2 cells assessed as intracellular malonyldialdehyde level at 5 umol/L after 24 hrs by spectrofluorimetry; assay type: functional, cell-based
[21] = Cellular uptake in human MCF7 cell mitochondria at 5 umol/L after 24 hrs by fluorimetric analysis; assay type: ADME; details: mcf7, 24 h, 5 µM; in short: as §4
[22] = Cellular uptake in rat H9c2 cell nucleus at 5 umol/L after 24 hrs by fluorimetric analysis; assay type: ADME, cell-based; details: h9c2, 24 h, 5 µM; in short: as §4
[23] = tested on: MDA-MB-231; assay: Antioxidant activity in human MDA-MB-231 cells assessed as intracellular malonyldialdehyde level at 5 umol/L after 24 hrs by spectrofluorimetry; assay type: functional, cell-based
[24] = tested on: H9c2; assay: Antioxidant activity in rat H9c2 cells assessed as intracellular ROS level at 5 umol/L after 24 hrs by DCFDA-AM staining-based spectrofluorimetry; assay type: functional, cell-based; in short: as §5
[25] = Cellular uptake in human MDA-MB-231 cell nucleus at 5 umol/L after 24 hrs by fluorimetric analysis; assay type: ADME, cell-based; details: mda-mb-231, 24 h, 5 µM; in short: as §4

## COc1cccc2c1C(=O)c1c(O)c3c(c(O)c1C2=O)C[C@@](O)(C(=O)COC(=O)/C=C/c1ccc(O)c(O)c1)C[C@@H]3O[C@H]1C[C@H](N)[C@H](O)[C@H](C)O1.Cl
[1]
  Drug uptake: Active
[2]
  Activity: inactive
[3]
  Drug uptake: Active
[4]
  Drug uptake: Active
[5]
  Activity: Toxic
[6]
  Activity: Active

## COc1cc(/C=C/C(=O)OCC(=O)[C@]2(O)Cc3c(O)c4c(c(O)c3[C@@H](O[C@H]3C[C@H](N)[C@H](O)[C@H](C)O3)C2)C(=O)c2c(OC)cccc2C4=O)ccc1O.Cl
[7]
  Km: 2.01 nmol/mg
  Vmax: 11.7 nmol/min/mg
[8]
  Km: 1.83 nmol/mg
  Vmax: 11.1 nmol/min/mg
[9]
  Drug uptake: Active
[1]
  Drug uptake: Not Active
[10]
  Activity: inactive
[2]
  Activity: Active
[11]
  Activity: Active
[12]
  inhibition: Active
[13]
  Drug uptake: Active
[14]
  Drug uptake: Active
[3]
  Drug uptake: Active
[15]
  Activity: Active
[4]
  Drug uptake: Active
[16]
  Activity: Active
[17]
  Activity: Active
[18]
  Activity: inactive
[19]
  Km: 1.25 nmol/mg
  Vmax: 16.53 nmol/min/mg
[20]
  Activity: Active
[21]
  Drug uptake: Active
[22]
  Drug uptake: Active
[23]
  Activity: inactive
[24]
  Activity: Active
[25]
  Drug uptake: Active
[5]
  Activity: Toxic
[6]
  Activity: Active

## COc1cccc2c1C(=O)c1c(O)c3c(c(O)c1C2=O)C[C@@](O)(C(=O)CO)C[C@@H]3O[C@H]1C[C@H](N)[C@H](O)[C@H](C)O1 [DOXORUBICIN]
[7]
  Km: 1.96 nmol/mg
  Vmax: 11.89 nmol/min/mg
[8]
  Km: 1.88 nmol/mg
  Vmax: 18.9 nmol/min/mg
[9]
  Drug uptake: Active
[1]
  Drug uptake: Not Active
[10]
  Activity: inactive
[2]
  Activity: Active
[11]
  Activity: Active
[12]
  inhibition: Active
[3]
  Drug uptake: Active
[15]
  Activity: Active
[4]
  Drug uptake: Active
[16]
  Activity: Active
[17]
  Activity: Active
[18]
  Activity: inactive
[19]
  Km: 1.35 nmol/mg
  Vmax: 33.11 nmol/min/mg
[20]
  Activity: Active
[23]
  Activity: inactive
[24]
  Activity: Active
[25]
  Drug uptake: Active
[5]
  Activity: Toxic
[6]
  Activity: Active
